In data set [1] the test system is Staphylococcus aureus. Description: Antibacterial activity against Staphylococcus aureus ATCC 25923 after 18 to 24 hrs by serial broth microdilution susceptibility test. It counts as functional. In short, it runs like this:
(§1)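 MIC determined by serial microdilution in microplates. Candida inocula were prepared in L-glutamine-deficient RPMI-1640 medium.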
In general terms: In broth dilution the organism is exposed to a series of concentrations in liquid medium.

For data set [2], the system named is Candida albicans. As to the kind of experiment: Antifungal activity against Candida albicans ATCC 90028 after 24 to 48 hrs by serial broth microdilution susceptibility test. It counts as functional. In short, it runs like this: as §1
Data set [3] has as its system Escherichia coli. Description: Antibacterial activity against Escherichia coli ATCC 25922 after 18 to 24 hrs by serial broth microdilution susceptibility test. It counts as functional. In short, it runs like this:
as §1

The test system of another data set is Pichia kudriavzevii. As to the kind of experiment: Antifungal activity against Candida krusei ATCC 6258 after 24 to 48 hrs by serial broth microdilution susceptibility test. It counts as functional. An outline of the steps: as §1
In another data set the test system is Pseudomonas aeruginosa. Description: Antibacterial activity against Pseudomonas aeruginosa ATCC 27853 after 18 to 24 hrs by serial broth microdilution susceptibility test. It counts as functional. An outline of the steps: as §1
The subject of data set [4] is Klebsiella pneumoniae subsp. pneumoniae. Description: Antibacterial activity against Klebsiella pneumoniae subsp. pneumoniae ATCC 13882 after 18 to 24 hrs by serial broth microdilution susceptibility test. It counts as functional. In short, it runs like this:
as §1

Data set [5] deals with Escherichia coli. As to the kind of experiment: Antibacterial activity against Escherichia coli ATCC BAA-198 after 18 to 24 hrs by serial broth microdilution susceptibility test. It counts as functional. In short, it runs like this: as §1
In another data set the test system is Acinetobacter baumannii. As to the kind of experiment: Antibacterial activity against Acinetobacter baumannii ATCC 19606 after 18 to 24 hrs by serial broth microdilution susceptibility test. It counts as functional. The conditions noted are these: ATCC 19606 = CIP 70.34 = JCM 6841. In short, it runs like this:
as §1

Data set [6] deals with Bordetella bronchiseptica. Description: Antibacterial activity against Bordetella bronchiseptica ATCC 4617 after 18 to 24 hrs by serial broth microdilution susceptibility test. It counts as functional. An outline of the steps: as §1
The subject of data set [7] is Staphylococcus aureus. As to the kind of experiment: Antibacterial activity against Staphylococcus aureus ATCC 43300 after 18 to 24 hrs by serial broth microdilution susceptibility test. It counts as functional. In short, it runs like this: as §1
Another data set has as its system Candida parapsilosis. As to the kind of experiment: Antifungal activity against Candida parapsilosis ATCC 22019 after 24 to 48 hrs by serial broth microdilution susceptibility test. It counts as functional. The conditions noted are these: Lodderomyces parapsilosis. In short, it runs like this:
as §1

Data set [8] in a line: Toxicity in human erythrocytes assessed as hemolysis at 300 uM after 30 mins by spectrophotometry. It counts as cell-based, Erythrocyte. The conditions noted are these: read-out: Activity. In short, it runs like this: (§2)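 Human erythrocytes suspended in PBS were exposed to lipopeptides at 0.001–0.4 mmol/l and hemolysis was measured.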
Data set [9] has as its system Candida albicans. Description: Antifungal activity against Candida albicans ATCC 10231 assessed as increase in intracellular potassium release after 30 mins. It counts as functional, organism-based. An outline of the steps: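 Efflux of K+ from C. albicans cells was monitored continuously with a potassium-selective electrode. Release was expressed relative to a positive control, and EK50 was taken as the concentration releasing 50% of intracellular potassium.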

A short description of data set [10]: Toxicity in human erythrocytes assessed as hemolysis at 100 uM after 30 mins by spectrophotometry. The conditions noted are these: read-out: Activity. It counts as cell-based, Erythrocyte. In short, it runs like this: as §2
Data set [11] in a line: Toxicity in human erythrocytes assessed as hemolysis at 50 uM after 30 mins by spectrophotometry. It counts as cell-based, Erythrocyte. Conditions: read-out: Activity. An outline of the steps: as §2
Data set [12] is described as follows: Inhibition of beta (1,3) glucan synthase in Candida albicans cell membrane using UDP-Glc as substrate assessed as aniline blue-glucan complex formation by microtiter-based fluorescence method. In short, it runs like this: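 β(1,3)-glucan synthase in the membrane fraction of C. albicans was assayed by a microtiter-based fluorescence method across a concentration range. Values are means of three independent experiments (SD); IC50 was determined.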

Values after ≈ are worked out from the molar mass of the structure shown. Starred links: 1 amine or outer side, 2 acyl side, 3 side chain; linkers in the order of their positions; H or OH if unused. Positions of bridges follow the written chain, without caps; N, C: chain ends. Non-standard residues stand in square brackets, D forms with d. Residues, ends and D or L forms follow the SMILES beside them. Groups on a side chain read outwards from the residue. *: point of attachment. Orn(4R-OH,5R-OH) = O=C([C@H](C[C@@H](O)[C@@H](O)N[*:3])N[*:1])[*:2]; hTyr(3S-OH,4S-OH) = N[C@H](C(=O)O)[C@H](O)[C@@H](O)c1ccc(O)cc1; Pro(3S-OH,4S-Me) = C[C@H]1CN[C@H](C(=O)O)[C@H]1O; εLys = N[C@@H](CCCCN[*:1])C(=O)[*:2]; Palmitoyl = CCCCCCCCCCCCCCCC(=O)*; Hyp = O=C(O)[C@@H]1C[C@@H](O)CN1; ClZ = O=C(OCc1ccccc1Cl)*; Cbz = O=C(OCc1ccccc1)* Some results are limits rather than exact numbers.

In general, MIC refers to the lowest concentration found to suppress growth. A low value points to inhibition by little substance. As a reminder, the EC50 is the midpoint of the concentration-response curve. What is called IC50 is the concentration needed to halve the response being measured.

Turning to `NCCCC[C@H](NC(=O)OCc1ccccc1)C(=O)NCCCC[C@H](NC(=O)[C@H](CCCCN)NC(=O)OCc1ccccc1)C(=O)N[C@@H](Cc1ccccc1)C(N)=O` (Cbz-Lys-Lys([Lys-Cbz])-Phe-NH2), the MIC with Staphylococcus aureus [1] was over 144 µM; in the data set with Candida albicans [2], over 128 µM; in the data set with Escherichia coli [3] it was over 144 µM; in the data set with Pichia kudriavzevii, over 144 µM; against Pseudomonas aeruginosa it was over 144 µM; in data set [4], over 144 µM. The MIC in the data set with Escherichia coli [5] is over 144 µM; in the data set with Acinetobacter baumannii it was over 144 µM; in [6], 144 µM (≈ 118 µg/mL); in the data set on Staphylococcus aureus [7], over 144 µM; against Candida parapsilosis it was over 144 µM.
As for `CCCCCCCCNC(=O)[C@H](Cc1ccccc1)NC(=O)[C@H](CCCCNC(=O)[C@@H](N)CCCCN)NC(=O)[C@@H](N)CCCCN`, the MIC against Staphylococcus aureus [1] was 128 µM (≈ 84.6 µg/mL); against Candida albicans [2], 256 µM (≈ 169 µg/mL); with Escherichia coli [3] it was over 256 µM; in the data set on Pichia kudriavzevii, 128 µM (≈ 84.6 µg/mL); against Pseudomonas aeruginosa it was over 256 µM; in [4], over 256 µM. Moreover, the MIC is over 256 µM in the data set on Escherichia coli [5]; over 256 µM in the data set with Acinetobacter baumannii; 32 µM (≈ 21.2 µg/mL) in data set [6]; 128 µM (≈ 84.6 µg/mL) in the data set with Staphylococcus aureus [7]; 64 µM (≈ 42.3 µg/mL) with Candida parapsilosis. The hemolysis at 0.5 h, 300 µM in data set [8] turned out to be 10%.
With NYSTATIN, in the data set with Candida albicans [9], the EC50 came out at 2.4 µM.
With `NC(=O)[C@H](Cc1ccccc1)NC(=O)[C@H](CCCCNC(=O)[C@@H](N)CCCCNC(=O)OCc1ccccc1Cl)NC(=O)[C@@H](N)CCCCNC(=O)OCc1ccccc1Cl` (H-Lys(ClZ)-Lys([εLys-ClZ])-Phe-NH2), the MIC turned out to be 33 µM (≈ 29.2 µg/mL) in the data set with Staphylococcus aureus [1]; 33 µM (≈ 29.2 µg/mL) with Candida albicans [2]; 33 µM (≈ 29.2 µg/mL) against Escherichia coli [3]; 33 µM (≈ 29.2 µg/mL) against Pichia kudriavzevii; 67 µM (≈ 59.4 µg/mL) against Pseudomonas aeruginosa; 34 µM (≈ 30.1 µg/mL) in data set [4]. The minimal inhibitory concentration (MIC) was 16 µM (≈ 14.2 µg/mL) against Escherichia coli [5]; 67 µM (≈ 59.4 µg/mL) against Acinetobacter baumannii; 8 µM (≈ 7.09 µg/mL) in data set [6]; 17 µM (≈ 15.1 µg/mL) in the data set with Staphylococcus aureus [7]; 33 µM (≈ 29.2 µg/mL) in the data set on Candida parapsilosis.
For the compound `CCCCCCCCNC(=O)[C@H](Cc1ccccc1)NC(=O)[C@H](CCCCNC(=O)[C@H](CCCCN)NC(=O)OCc1ccccc1Cl)NC(=O)[C@H](CCCCN)NC(=O)OCc1ccccc1Cl`, the MIC in the data set on Staphylococcus aureus [1] is 16 µM (≈ 16 µg/mL); in the data set with Candida albicans [2], 32 µM (≈ 31.9 µg/mL); against Escherichia coli [3], 32 µM (≈ 31.9 µg/mL); with Pichia kudriavzevii, 16 µM (≈ 16 µg/mL); with Pseudomonas aeruginosa it was 32 µM (≈ 31.9 µg/mL); in data set [4] it was 128 µM (≈ 128 µg/mL). Further, the MIC in the data set with Escherichia coli [5] was 32 µM (≈ 31.9 µg/mL); in the data set on Acinetobacter baumannii, over 256 µM; in [6], 8 µM (≈ 7.98 µg/mL); in the data set with Staphylococcus aureus [7], 16 µM (≈ 16 µg/mL); in the data set on Candida parapsilosis it was 16 µM (≈ 16 µg/mL). The hemolysis at 0.5 h, 100 µM in data set [10] came out at 10%.
For `CCCCCCCCNC(=O)[C@H](Cc1ccccc1)NC(=O)[C@H](CCCCNC(=O)[C@H](CCCCN)NC(=O)OCc1ccccc1)NC(=O)[C@H](CCCCN)NC(=O)OCc1ccccc1`, the MIC was 32 µM (≈ 29.7 µg/mL) against Staphylococcus aureus [1]; 32 µM (≈ 29.7 µg/mL) in the data set on Candida albicans [2]; 30 µM (≈ 27.9 µg/mL) in the data set with Escherichia coli [3]; 16 µM (≈ 14.9 µg/mL) in the data set with Pichia kudriavzevii; 32 µM (≈ 29.7 µg/mL) in the data set with Pseudomonas aeruginosa; 128 µM (≈ 119 µg/mL) in data set [4]. The MIC with Escherichia coli [5] was 8 µM (≈ 7.43 µg/mL); in the data set on Acinetobacter baumannii, 128 µM (≈ 119 µg/mL); in data set [6], 8 µM (≈ 7.43 µg/mL); against Staphylococcus aureus [7] it was 16 µM (≈ 14.9 µg/mL); against Candida parapsilosis it was 16 µM (≈ 14.9 µg/mL). Further, the hemolysis at 0.5 h, 50 µM in [11] was 10%.
Compound `CCCCCCCCCCCCCCCC(=O)N[C@H]1C[C@@H](O)[C@@H](O)NC(=O)[C@@H]2[C@@H](O)[C@@H](C)CN2C(=O)[C@H]([C@@H](C)O)NC(=O)[C@H]([C@H](O)[C@@H](O)c2ccc(O)cc2)NC(=O)[C@@H]2C[C@@H](O)CN2C(=O)[C@H]([C@@H](C)O)NC1=O` [ACULEACIN A] (Palmitoyl-[Orn(4R-OH,5R-OH)]T[Hyp][hTyr(3S-OH,4S-OH)]T[Pro(3S-OH,4S-Me)]; lactam 1-C) came in with an MIC against Candida albicans [2] of 0.5 µM (≈ 0.518 µg/mL). Also, the IC50 in data set [12] turned out to be 12 µM.

Source of the values: ChEMBL document CHEMBL1949532, “Novel dendrimeric lipopeptides with antifungal activity” (Bioorg Med Chem Lett, 2012).
